{"source": "ChEMBL document CHEMBL1123779", "about": "“Modifications of primaquine as antimalarials. 4. 5-Alkoxy derivatives of primaquine” (J Med Chem, 1987)", "key": {"Mus musculus [1]": {"tested_on": "Mus musculus", "experiment": "(§1) Suppressive blood schizonticidal antimalarial activity evaluated in the trophozoite-induced Plasmodium berghei infection in mice (Mus musculus) at a dose 160 mg/kg", "type": "ADME, organism-based", "parameters": "dose 160 mg/kg", "details": "in vivo", "in_short": "(§2)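 Run at the Rane Laboratory in mice infected with blood-induced P. berghei, five animals per group. Activity is the increase in mean survival time over untreated infected controls. A compound counts as active when treated-group MST is more than twice the control MST. Cures are mice surviving at 60 days postinfection.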"}, "Plasmodium cynomolgi [2]": {"tested_on": "Plasmodium cynomolgi", "experiment": "Cures in Plasmodium cynomolgi infected Rhesus monkeys (Macaca mulatta) on 0.1 mg/kg/day after 7 days (x7); cured 0 of 2", "type": "functional"}, "Mus musculus [3]": {"tested_on": "Mus musculus", "experiment": "(§3) Suppressive blood schizonticidal antimalarial activity evaluated in the trophozoite-induced Plasmodium berghei infection in mice (Mus musculus) at a dose 80 mg/kg", "type": "ADME, organism-based", "parameters": "dose 80 mg/kg", "details": "in vivo", "in_short": "as §2"}, "Plasmodium cynomolgi [4]": {"tested_on": "Plasmodium cynomolgi", "experiment": "Cures in Plasmodium cynomolgi infected Rhesus monkeys (Macaca mulatta) on 1 mg/kg/day after 7 days; cured 3 of 3", "type": "functional"}, "Plasmodium berghei [5]": {"tested_on": "Plasmodium berghei", "experiment": "(§4) Suppressive blood schizonticidal antimalarial activity evaluated in the trophozoite-induced Plasmodium berghei infection in mice (Mus musculus) at a dose 640 mg/kg given as number of toxic deaths", "type": "toxicity, organism-based", "parameters": "dose 640 mg/kg", "details": "in vivo", "in_short": "(§5)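 Rane Laboratory mouse test with blood-induced P. berghei infection, five mice per group. Toxic deaths are deaths occurring before the 6th day postinfection.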"}, "Plasmodium cynomolgi [6]": {"tested_on": "Plasmodium cynomolgi", "experiment": "Cures in Plasmodium cynomolgi infected Rhesus monkeys (Macaca mulatta) on 10.0 mg/kg/day after 7 days; cured 1 of 1", "type": "functional"}, "Mus musculus [7]": {"tested_on": "Mus musculus", "experiment": "Suppressive blood schizonticidal antimalarial activity evaluated in the trophozoite-induced Plasmodium berghei infection in mice (Mus musculus) at a dose 10 mg/kg", "type": "functional", "in_short": "as §2"}, "Mus musculus [8]": {"tested_on": "Mus musculus", "experiment": "Suppressive blood schizonticidal antimalarial activity evaluated in the trophozoite-induced Plasmodium berghei infection in mice (Mus musculus) at a dose 40 mg/kg", "type": "functional", "parameters": "unit not given beside the values", "in_short": "as §2"}, "Mus musculus [9]": {"tested_on": "Mus musculus", "experiment": "Suppressive blood schizonticidal antimalarial activity evaluated in the trophozoite-induced Plasmodium berghei infection in mice (Mus musculus) at a dose 320 mg/kg given as no. of toxic deaths", "type": "functional", "in_short": "as §5"}, "Plasmodium berghei [10]": {"tested_on": "Plasmodium berghei", "experiment": "Blood schizonticidal antimalarial activity in the trophozoite-induced Plasmodium berghei infection in mice (Mus musculus) at 20 mg/kg", "type": "functional", "parameters": "unit not given beside the values", "in_short": "as §2"}, "Plasmodium cynomolgi [11]": {"tested_on": "Plasmodium cynomolgi", "experiment": "Cures in Plasmodium cynomolgi infected Rhesus monkeys (Macaca mulatta) on 0.316 mg/kg/day after 7 days; cures 2 of 2", "type": "functional"}, "Plasmodium cynomolgi [12]": {"tested_on": "Plasmodium cynomolgi", "experiment": "Cures in Plasmodium cynomolgi infected Rhesus monkeys (Macaca mulatta) on 0.316 mg/kg/day after 7 days; cured 1 of 2", "type": "functional"}, "Mus musculus [13]": {"tested_on": "Mus musculus", "experiment": "as §3", "type": "functional", "parameters": "unit not given beside the values", "in_short": "as §2"}, "Plasmodium cynomolgi [14]": {"tested_on": "Plasmodium cynomolgi", "experiment": "Cures in Plasmodium cynomolgi infected Rhesus monkeys (Macaca mulatta) on 1 mg/kg/day after 7 days; cured 1 of 1", "type": "functional"}, "Mus musculus [15]": {"tested_on": "Mus musculus", "experiment": "Suppressive blood schizonticidal antimalarial activity evaluated in the trophozoite-induced Plasmodium berghei infection in mice (Mus musculus) at a dose 160 mg/kg given as no. of toxic deaths", "type": "functional", "in_short": "as §5"}, "Mus musculus [16]": {"tested_on": "Mus musculus", "experiment": "as §4", "type": "ADME, organism-based", "parameters": "dose 640 mg/kg", "details": "in vivo", "in_short": "as §5"}, "Plasmodium cynomolgi [17]": {"tested_on": "Plasmodium cynomolgi", "experiment": "Cures in Plasmodium cynomolgi infected Rhesus monkeys (Macaca mulatta) on 0.316 mg/kg/day after 7 days; cured 0 of 2", "type": "functional"}, "Mus musculus [18]": {"tested_on": "Mus musculus", "experiment": "as §1", "type": "functional", "in_short": "as §2"}, "Mus musculus [19]": {"tested_on": "Mus musculus", "experiment": "Suppressive blood schizonticidal antimalarial activity evaluated in the trophozoite-induced Plasmodium berghei infection in mice (Mus musculus) at a dose 320 mg/kg", "type": "functional", "in_short": "as §2"}, "Mus musculus [20]": {"tested_on": "Mus musculus", "experiment": "Suppressive blood schizonticidal antimalarial activity evaluated in the trophozoite-induced Plasmodium berghei infection in mice (Mus musculus) at a dose 640 mg/kg given as no. of cures", "type": "functional", "in_short": "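Run at the Rane Laboratory with blood-induced P. berghei infections in mice, five animals per group. A cure is a mouse surviving to 60 days postinfection. Deaths before day 6 are recorded separately as toxic deaths. Activity is scored from the increase in mean survival time over untreated controls, and counts as active when treated MST is more than twice control MST.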"}, "Plasmodium cynomolgi [21]": {"tested_on": "Plasmodium cynomolgi", "experiment": "Cures in Plasmodium cynomolgi infected Rhesus monkeys (Macaca mulatta) on 10.0 mg/kg/day after 7 days; cured 2 of 2", "type": "functional"}, "Plasmodium cynomolgi [22]": {"tested_on": "Plasmodium cynomolgi", "experiment": "Cures in Plasmodium cynomolgi infected Rhesus monkeys (Macaca mulatta) on 1 mg/kg/day after 7 days; cured 0 of 2", "type": "functional"}}, "data": [{"smiles": "CCCOc1c(OC)cc(NC(C)CCCN)c2ncccc12", "note": "(stereo not given)", "values": [{"measurement": "Toxic deaths", "setting": "Mus musculus [1]", "value": 5}, {"measurement": "Cures/no. of animals", "setting": "Plasmodium cynomolgi [2]", "value": 0}, {"measurement": "Toxic deaths", "setting": "Mus musculus [3]", "value": 1}, {"measurement": "Cures/no. of animals", "setting": "Plasmodium cynomolgi [4]", "value": 3}, {"measurement": "Toxic deaths", "setting": "Plasmodium berghei [5]", "value": 5}, {"measurement": "Cures/no. of animals", "setting": "Plasmodium cynomolgi [6]", "value": 1}, {"measurement": "Delta MST", "setting": "Mus musculus [7]", "value": 3.7}, {"measurement": "Delta MST", "setting": "Mus musculus [8]", "value": 8.3}, {"measurement": "Toxic deaths", "setting": "Mus musculus [9]", "value": 5}, {"measurement": "Delta MST", "setting": "Plasmodium berghei [10]", "value": 4.5}, {"measurement": "Cures/no. of animals", "setting": "Plasmodium cynomolgi [11]", "value": 2}]}, {"smiles": "CCCCCOc1c(OC)cc(NC(C)CCCN)c2ncccc12", "note": "(stereo not given)", "values": [{"measurement": "Cures/no. of animals", "setting": "Plasmodium cynomolgi [2]", "value": 0}, {"measurement": "Delta MST", "setting": "Mus musculus [7]", "value": 4.3}, {"measurement": "Cures/no. of animals", "setting": "Plasmodium cynomolgi [12]", "value": 1}, {"measurement": "Delta MST", "setting": "Mus musculus [8]", "value": 6.1}, {"measurement": "Toxic deaths", "setting": "Mus musculus [9]", "value": 5}, {"measurement": "Delta MST", "setting": "Plasmodium berghei [10]", "value": 4.7}, {"measurement": "Delta MST", "setting": "Mus musculus [13]", "value": 4.7}, {"measurement": "Cures/no. of animals", "setting": "Plasmodium cynomolgi [14]", "value": 1}, {"measurement": "Toxic deaths", "setting": "Mus musculus [15]", "value": 4}, {"measurement": "Toxic deaths", "setting": "Mus musculus [16]", "value": 2}]}, {"smiles": "COc1cc(NC(C)CCCN)c2nccc(C)c2c1", "note": "(stereo not given)", "values": [{"measurement": "Cures/no. of animals", "setting": "Plasmodium cynomolgi [17]", "value": 0}, {"measurement": "Delta MST", "setting": "Mus musculus [18]", "value": 9}, {"measurement": "Delta MST", "setting": "Mus musculus [19]", "value": 10}, {"measurement": "Delta MST", "setting": "Mus musculus [8]", "value": 4.9}, {"measurement": "Delta MST", "setting": "Plasmodium berghei [10]", "value": 3.1}, {"measurement": "Delta MST", "setting": "Mus musculus [13]", "value": 5.5}, {"measurement": "Cures", "setting": "Mus musculus [20]", "value": 3}, {"measurement": "Cures/no. of animals", "setting": "Plasmodium cynomolgi [21]", "value": 2}, {"measurement": "Cures/no. of animals", "setting": "Plasmodium cynomolgi [22]", "value": 2}]}]}
